Reference: ChEMBL document CHEMBL1143597, “Thrombospondin-1 mimetic peptide inhibitors of angiogenesis and tumor growth: design, synthesis, and optimization of pharmacokinetics and biological activities” (J Med Chem, 2005)
Where a SMILES comes first, the peptide text is derived from it. [ ]: non-standard residue; d: D form. d(aIle) = CC[C@H](C)[C@@H](N)C(=O)O; Nva = CCC[C@H](N)C(=O)O; Sar = CNCC(=O)O

Assays:
[1] = In vitro inhibitory concentration against HMVE cell migration was determined; type: functional, cell-based; settings: Homo sapiens
Method in brief: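 Primary HMVEC grown to 80-90% confluency, starved 18 h in EBM with 5% FCS, labelled with calcein AM 30 min at room temperature. Cells with or without compound (in D5W) are placed above a filter with VEGF (10 ng) below, then held 4 h at 37 °C, 5% CO2. Unmigrated cells are wiped off and fluorescence is read (485/530). % inhibition is taken versus the VEGF positive control.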

[2] = In vitro inhibitory concentration against HMVEC endothelial tube formation was determined; type: functional, Homo sapiens
[3] = In vitro inhibitory concentration against HMVEC endothelial tube formation was determined; […]; type: functional, Homo sapiens
[4] = In vitro inhibitory concentration against HMVEC endothelial tube formation was determined; 50 - 25 nM; type: functional, Homo sapiens
[5] = In vitro inhibitory concentration against HMVEC endothelial tube formation was determined; 0.25 - 0.10 nM; type: functional, Homo sapiens
[6] = Inhibitory concentration against TSP-1 binding towards HMVEC cell line migration; type: functional, cell-based; settings: Homo sapiens
[7] = In vitro inhibitory concentration against HMVEC endothelial tube formation was determined; 200 - 100 nM; type: functional, Homo sapiens

| Compound | IC50 [1] [nM] | other results |
| --- | --- | --- |
| CCNC(=O)[C@H](CCCN=C(N)N)NC(=O)[C@@H](NC(=O)[C@H](CCCN=C(N)N)NC(=O)[C@@H](NC(=O)[C@H](NC(=O)[C@@H](NC(=O)CNC(C)=O)C(C)C)[C@H](C)CC)[C@@H](C)O)[C@@H](C)CC | > 100 | – |
| CCC[C@H](NC(=O)[C@@H](NC(=O)[C@H](CCCN=C(N)N)NC(=O)[C@@H](NC(=O)[C@H](NC(=O)[C@@H](NC(=O)CNC(C)=O)C(C)C)[C@H](C)CC)[C@@H](C)O)[C@@H](C)CC)C(=O)NCC | 1.45 | – |
| CCC[C@H](NC(=O)[C@@H](NC(=O)[C@H](NC(=O)[C@@H](NC(=O)CNC(C)=O)C(C)C)[C@H](C)CC)[C@@H](C)O)C(=O)N[C@H](C(=O)N[C@@H](CCCN=C(N)N)C(=O)NCC)[C@@H](C)CC | 4.22 | – |
| CCC[C@H](NC(=O)[C@@H](NC(=O)[C@H](NC(=O)[C@@H](NC(=O)CNC(C)=O)C(C)C)[C@H](C)CC)[C@@H](C)O)C(=O)N[C@H](C(=O)N[C@@H](CCCN=C(N)N)C(=O)N1CCC[C@H]1C(=O)NCC)[C@@H](C)CC | 0.07 | – |
| CCC[C@H](NC(=O)[C@@H](NC(=O)[C@H](NC(=O)[C@@H](NC(=O)CNC(=O)CN(C)C(C)=O)C(C)C)[C@H](C)CC)[C@@H](C)O)C(=O)N[C@H](C(=O)N[C@@H](CCCN=C(N)N)C(=O)N1CCC[C@H]1C(=O)NC(C)C)[C@@H](C)CC | 29 | IC50 [2]: > 1000 nM |
| CCC[C@H](NC(=O)[C@@H](NC(=O)[C@H](NC(=O)[C@@H](NC(=O)CNC(=O)CN(C)C(=O)CCC(=O)O)C(C)C)[C@H](C)CC)[C@@H](C)O)C(=O)N[C@H](C(=O)N[C@@H](CCCN=C(N)N)C(=O)N1CCC[C@H]1C(=O)NCC)[C@@H](C)CC | 0.26 | IC50 [3]: 10 nM |
| CCC[C@@H](C(=O)N[C@H](C(=O)N[C@@H](CCCN=C(N)N)C(=O)N1CCC[C@H]1C(=O)NCC)[C@@H](C)CC)N(C)C(=O)[C@@H](NC(=O)[C@H](NC(=O)[C@@H](NC(=O)CNC(=O)CN(C)C(C)=O)C(C)C)[C@H](C)CC)[C@@H](C)O | 0.54 | IC50 [4]: 50 nM |
| CCC[C@@H](C(=O)N[C@H](C(=O)N[C@@H](CCCN=C(N)N)C(=O)N1CCC[C@H]1C(=O)NCC)[C@@H](C)CC)N(C)C(=O)[C@@H](NC(=O)[C@H](NC(=O)[C@@H](NC(=O)CNC(=O)CN(C)C(=O)CCC(=O)O)C(C)C)[C@H](C)CC)[C@@H](C)O | 0.45 | IC50 [3]: 10 nM |
| CCC[C@@H](C(=O)N[C@H](C(=O)N[C@@H](CCCN=C(N)N)C(=O)N1CCC[C@H]1C(=O)NC(C)C)[C@@H](C)CC)N(C)C(=O)[C@@H](NC(=O)[C@H](NC(=O)[C@@H](NC(=O)CNC(=O)CN(C)C(=O)CCC(=O)O)C(C)C)[C@H](C)CC)[C@@H](C)O | 0.06 | IC50 [5]: 0.25 nM |
| CCC[C@H](NC(=O)[C@@H](NC(=O)[C@H](NC(=O)[C@@H](NC(=O)CNC(=O)CN(C)C(C)=O)C(C)C)[C@H](C)CC)[C@@H](C)O)C(=O)N[C@H](C(=O)N[C@@H](CCCN=C(N)N)C(=O)N1CCC[C@H]1C(=O)NCC)[C@@H](C)CC [ABT 510] (Ac-[Sar]GV[dI]T[Nva]IRP-NHEt) | – | IC50 [6]: 0.03 nM; IC50 [7]: 200 nM |
| CCC[C@H](NC(=O)[C@@H](NC(=O)[C@H](NC(=O)[C@@H](NC(=O)CNC(=O)CN(C)C(C)=O)C(C)C)[C@@H](C)CC)[C@@H](C)O)C(=O)N[C@H](C(=O)N[C@@H](CCCNC(=N)N)C(=O)N1CCC[C@H]1C(=O)NCC)[C@@H](C)CC [ABT-510] (Ac-[Sar]GV[d(aIle)]T[Nva]IRP-NHEt) | – | IC50 [6]: 0.89 nM; IC50 [3]: 10 nM |
